# B1: Osa-1-4 twister ribozyme (parent)
# chain: CCGCCUAACACUGCCAAUGCCGGUCCCAAGCCCGGAUAAAAGUGGAGGGGGCGG
# Variants of: B1
# Assay: self-cleavage, relative activity (ratio to wild type); higher = more cleavage; co-transcriptional
# Method in brief: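 A DNA template for a 54-nucleotide Oryza sativa twister ribozyme was synthesised with 97 % wild-type base and 1 % of each other base at the 48 positions downstream of the cleavage site. It was transcribed in vitro for 2 h at 37 °C, allowing co-transcriptional self-cleavage, then reverse-transcribed with a template-switching oligonucleotide, PCR-amplified and deep-sequenced. Cleavage status was scored from reads with or without upstream sequence. Relative activity is fraction cleaved normalised to wild type.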
row,Variant,self-cleavage
1,G30U U12A,0.03
2,G30U U12C,0.03
3,G30U U12G,0.03
4,G30U U18A,0.03
5,G30U U18C,0.04
6,G30U U18G,0.04
7,G30U U24A,0.02
8,G30U U24C,0.02
9,G30U U24G,0.01
10,G30U U37A,0.02
11,G30U U37C,0.04
12,G30U U37G,0.04
13,G30U U43A,0.04
14,G30U U43C,0.04
15,G30U U43G,0.04
16,C31A,0.04
17,C31A C9A,0.02
18,C31A C9G,0.04
19,C31A C9U,0.03
20,C31A C32A,0.04
21,C31A C32G,0.02
22,C31A C32U,0.01
23,C31A C33A,0.05
24,C31A C33G,0.02

row,Variant,self-cleavage
1,C31A C33U,0.03
2,C31A C52A,0.05
3,C31A C52G,0.05
4,C31A C52U,0.05
5,C31A G13A,0.01
6,C31A G13C,0.01
7,C31A G13U,0.02
8,C31A G19A,0.04
9,C31A G19C,0.02
10,C31A G19U,0.02
11,C31A G22A,0.04
12,C31A G22C,0.02
13,C31A G22U,0.04
14,C31A G23A,0.03
15,C31A G23C,0.02
16,C31A G23U,0.02
17,C31A G30A,0.02
18,C31A G30C,0.03
19,C31A G30U,0.01
20,C31A G34A,0.05
21,C31A G34C,0.04
22,C31A G34U,0.04
23,C31A G35A,0.05
24,C31A G35C,0.03

row,Variant,self-cleavage
1,C31A G35U,0.05
2,C31A G42A,0.03
3,C31A G42C,0.02
4,C31A G42U,0.01
5,C31A G44A,0.04
6,C31A G44C,0.03
7,C31A G44U,0.03
8,C31A G45A,0.02
9,C31A G45C,0.01
10,C31A G45U,0.02
11,C31A G47A,0.02
12,C31A G47C,0.02
13,C31A G47U,0.02
14,C31A G48A,0.02
15,C31A G48C,0.02
16,C31A G48U,0.01
17,C31A G49A,0.02
18,C31A G49C,0.01
19,C31A G49U,0.02
20,C31A G50A,0.04
21,C31A G50C,0.04
22,C31A G50U,0.04
23,C31A G51A,0.04
24,C31A G51C,0.02

row,Variant,self-cleavage
1,C31A G51U,0.04
2,C31A G53A,0.04
3,C31A G53C,0.01
4,C31A G53U,0.03
5,C31A G54A,0.04
6,C31A G54C,0.04
7,C31A G54U,0.05
8,C31A U12A,0.04
9,C31A U12C,0.02
10,C31A U12G,0.04
11,C31A U18A,0.04
12,C31A U18C,0.04
13,C31A U18G,0.05
14,C31A U24A,0.02
15,C31A U24C,0.02
16,C31A U24G,0.01
17,C31A U37A,0.03
18,C31A U37C,0.04
19,C31A U37G,0.05
20,C31A U43A,0.03
21,C31A U43C,0.03
22,C31A U43G,0.04
23,C31G,0.11
24,C31G C9A,0.03

row,Variant,self-cleavage
1,C31G C9G,0.23
2,C31G C9U,0.06
3,C31G C32A,0.02
4,C31G C32G,0.1
5,C31G C32U,0.04
6,C31G C33A,0.04
7,C31G C33G,0.03
8,C31G C33U,0.06
9,C31G C52A,0.1
10,C31G C52G,0.15
11,C31G C52U,0.12
12,C31G G13A,0.06
13,C31G G13C,0.06
14,C31G G13U,0.04
15,C31G G19A,0.08
16,C31G G19C,0.02
17,C31G G19U,0.05
18,C31G G22A,0.11
19,C31G G22C,0.04
20,C31G G22U,0.05
21,C31G G23A,0.06
22,C31G G23C,0.11
23,C31G G23U,0.03
24,C31G G30A,0.04

row,Variant,self-cleavage
1,C31G G30C,0.03
2,C31G G30U,0.04
3,C31G G34A,0.11
4,C31G G34C,0.1
5,C31G G34U,0.08
6,C31G G35A,0.15
7,C31G G35C,0.04
8,C31G G35U,0.12
9,C31G G42A,0.1
10,C31G G42C,0.05
11,C31G G42U,0.02
12,C31G G44A,0.08
13,C31G G44C,0.07
14,C31G G44U,0.05
15,C31G G45A,0.04
16,C31G G45C,0.03
17,C31G G45U,0.03
18,C31G G47A,0.04
19,C31G G47C,0.03
20,C31G G47U,0.04
21,C31G G48A,0.03
22,C31G G48C,0.03
23,C31G G48U,0.02
24,C31G G49A,0.05

row,Variant,self-cleavage
1,C31G G49C,0.03
2,C31G G49U,0.03
3,C31G G50A,0.11
4,C31G G50C,0.07
5,C31G G50U,0.06
6,C31G G51A,0.08
7,C31G G51C,0.04
8,C31G G51U,0.05
9,C31G G53A,0.08
10,C31G G53C,0.04
11,C31G G53U,0.07
12,C31G G54A,0.1
13,C31G G54C,0.07
14,C31G G54U,0.19
15,C31G U12A,0.08
16,C31G U12C,0.06
17,C31G U12G,0.05
18,C31G U18A,0.1
19,C31G U18C,0.13
20,C31G U18G,0.15
21,C31G U24A,0.04
22,C31G U24C,0.03
23,C31G U24G,0.02
24,C31G U37A,0.12

row,Variant,self-cleavage
1,C31G U37C,0.09
2,C31G U37G,0.14
3,C31G U43A,0.1
4,C31G U43C,0.06
5,C31G U43G,0.09
6,C31U,0.97
7,C31U C9A,0.11
8,C31U C9G,0.16
9,C31U C9U,0.32
10,C31U C32A,0.05
11,C31U C32G,0.08
12,C31U C32U,0.09
13,C31U C33A,0.08
14,C31U C33G,0.06
15,C31U C33U,0.31
16,C31U C52A,0.57
17,C31U C52G,0.75
18,C31U C52U,0.96
19,C31U G13A,0.89
20,C31U G13C,0.02
21,C31U G13U,0.05
22,C31U G19A,0.14
23,C31U G19C,0.06
24,C31U G19U,0.05

row,Variant,self-cleavage
1,C31U G22A,0.52
2,C31U G22C,0.07
3,C31U G22U,0.3
4,C31U G23A,0.07
5,C31U G23C,0.04
6,C31U G23U,0.04
7,C31U G30A,0.03
8,C31U G30C,0.03
9,C31U G30U,0.03
10,C31U G34A,0.42
11,C31U G34C,0.24
12,C31U G34U,0.56
13,C31U G35A,0.87
14,C31U G35C,0.14
15,C31U G35U,0.85
16,C31U G42A,0.09
17,C31U G42C,0.07
18,C31U G42U,0.03
19,C31U G44A,0.29
20,C31U G44C,0.62
21,C31U G44U,0.51
22,C31U G45A,0.04
23,C31U G45C,0.04
24,C31U G45U,0.04

row,Variant,self-cleavage
1,C31U G47A,0.05
2,C31U G47C,0.03
3,C31U G47U,0.05
4,C31U G48A,0.05
5,C31U G48C,0.05
6,C31U G48U,0.04
7,C31U G49A,0.06
8,C31U G49C,0.05
9,C31U G49U,0.06
10,C31U G50A,0.64
11,C31U G50C,0.26
12,C31U G50U,0.6
13,C31U G51A,0.29
14,C31U G51C,0.06
15,C31U G51U,0.13
16,C31U G53A,0.19
17,C31U G53C,0.05
18,C31U G53U,0.08
19,C31U G54A,0.32
20,C31U G54C,0.27
21,C31U G54U,0.5
22,C31U U12A,0.28
23,C31U U12C,0.11
24,C31U U12G,0.19

row,Variant,self-cleavage
1,C31U U18A,0.9
2,C31U U18C,0.87
3,C31U U18G,0.82
4,C31U U24A,0.02
5,C31U U24C,0.05
6,C31U U24G,0.03
7,C31U U37A,0.84
8,C31U U37C,0.94
9,C31U U37G,1
10,C31U U43A,0.17
11,C31U U43C,0.08
12,C31U U43G,0.1
13,C32A,0.15
14,C32A C9A,0.05
15,C32A C9G,0.06
16,C32A C9U,0.05
17,C32A C33A,0.07
18,C32A C33G,0.03
19,C32A C33U,0.05
20,C32A C52A,0.1
21,C32A C52G,0.1
22,C32A C52U,0.18
23,C32A G13A,0.01
24,C32A G13C,0.01

row,Variant,self-cleavage
1,C32A G13U,0.01
2,C32A G19A,0.07
3,C32A G19C,0.02
4,C32A G19U,0.04
5,C32A G22A,0.08
6,C32A G22C,0.03
7,C32A G22U,0.06
8,C32A G23A,0.17
9,C32A G23C,0.03
10,C32A G23U,0.48
11,C32A G30A,0.02
12,C32A G30C,0.03
13,C32A G30U,0.02
14,C32A G34A,0.06
15,C32A G34C,0.08
16,C32A G34U,0.05
17,C32A G35A,0.06
18,C32A G35C,0.05
19,C32A G35U,0.07
20,C32A G42A,0.06
21,C32A G42C,0.06
22,C32A G42U,0.02
23,C32A G44A,0.06
24,C32A G44C,0.07

row,Variant,self-cleavage
1,C32A G44U,0.08
2,C32A G45A,0.04
3,C32A G45C,0.02
4,C32A G45U,0.03
5,C32A G47A,0.04
6,C32A G47C,0.03
7,C32A G47U,0.04
8,C32A G48A,0.03
9,C32A G48C,0.04
10,C32A G48U,0.03
11,C32A G49A,0.04
12,C32A G49C,0.03
13,C32A G49U,0.04
14,C32A G50A,0.05
15,C32A G50C,0.07
16,C32A G50U,0.08
17,C32A G51A,0.07
18,C32A G51C,0.03
19,C32A G51U,0.04
20,C32A G53A,0.08
21,C32A G53C,0.02
22,C32A G53U,0.05
23,C32A G54A,0.11
24,C32A G54C,0.06

row,Variant,self-cleavage
1,C32A G54U,0.18
2,C32A U12A,0.07
3,C32A U12C,0.04
4,C32A U12G,0.06
5,C32A U18A,0.11
6,C32A U18C,0.07
7,C32A U18G,0.19
8,C32A U24A,0.06
9,C32A U24C,0.04
10,C32A U24G,0.02
11,C32A U37A,0.14
12,C32A U37C,0.13
13,C32A U37G,0.18
14,C32A U43A,0.07
15,C32A U43C,0.06
16,C32A U43G,0.05
17,C32G,0.18
18,C32G C9A,0.03
19,C32G C9G,0.11
20,C32G C9U,0.04
21,C32G C33A,0.07
22,C32G C33G,0.05

# Reference: the RNAGym collection of RNA variant scans (doi:10.1002/anie.201605470)
